Consider 29 compounds from ChEMBL document CHEMBL4184092, “Chemical constituents from Taraxacum officinale and their α-glucosidase inhibitory activities” (Bioorg Med Chem Lett, 2018).

A word on the inhibition: it is the percentage by which the read-out fell short of the control. In general, pIC50 refers to the IC50 on a negative log10 scale, so that one unit is a factor of ten.

pIC50: −log10 of the molar value. Activity calls are given as the source filed them. The rule behind the calls is not given here.

Assay [1] has as its system Saccharomyces cerevisiae. The assay can be described thus: Inhibition of Saccharomyces cerevisiae alpha-glucosidase using p-nitro-phenyl-alpha-D-glucopyranoside as substrate at 200 uM preincubated with enzyme followed by substrate addition measured after 10 mins for every 2.5 to 5 mins relative to control. The essentials:
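Sample mixed with baker's yeast alpha-glucosidase stock (0.11 U/ml in 50 mM PBS) and preincubated at 36 °C. pNPG stock (1.35 mM) then added, incubated 10 min at 36 °C, and absorbance at 405 nm read every 2.5–5 min. PBS replaced sample as control. % inhibition = [1 − (ΔAbs sample/ΔAbs control)] × 100; triplicates; IC50 from six-concentration dose-inhibition curve.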

Assay [2] in a line: Inhibition of Saccharomyces cerevisiae alpha-glucosidase using p-nitro-phenyl-alpha-D-glucopyranoside as substrate preincubated with enzyme followed by substrate addition measured after 10 mins for every 2.5 to 5 mins.
Assay [3] relates to Saccharomyces cerevisiae. Description: Mixed type inhibition of Saccharomyces cerevisiae alpha-glucosidase using p-nitro-phenyl-alpha-D-glucopyranoside as substrate preincubated with enzyme followed by substrate addition measured after 10 mins by Lineweaver-Burk plot analysis. Summed up:
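Baker's yeast α-glucosidase (stock 0.11 U/ml in 50 mM PBS) mixed with sample and incubated at 36 °C, then p-nitrophenyl-α-D-glucopyranoside added at various concentrations and incubated at 36 °C for 10 min. Initial velocity was taken as the rate of change of absorbance at 405 nm per min. Inhibition type was assigned from Lineweaver-Burk plots.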

Assay [4] has as its system Saccharomyces cerevisiae. The assay can be described thus: Competitive inhibition of Saccharomyces cerevisiae alpha-glucosidase using p-nitro-phenyl-alpha-D-glucopyranoside as substrate preincubated with enzyme followed by substrate addition measured after 10 mins by Lineweaver-Burk plot analysis. Summed up: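 Baker's yeast alpha-glucosidase (stock 0.11 U/ml in 50 mM PBS) with pNPG at various concentrations, 36 °C. Initial velocity taken as the per-minute change in 405 nm absorbance. Inhibition type assigned from Lineweaver-Burk plots at several inhibitor levels plus an uninhibited series.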

In the assay on Saccharomyces cerevisiae [1], `CC1=CC(=O)CC(C)(C)[C@]1(O)/C=C/[C@@H](C)O[C@@H]1O[C@H](CO)[C@@H](O)[C@H](O)[C@H]1O` registered an inhibition of 9.4%.
Consider `C[C@H]1O[C@H](O[C@H]2[C@H](O)[C@@H](O)[C@@H](O[C@H]3[C@H](O)[C@@H](O)C(O)O[C@@H]3CO)O[C@@H]2CO)[C@H](O)[C@@H](O)[C@@H]1N[C@H]1C=C(CO)[C@@H](O)[C@H](O)[C@H]1O` (stereo partly drawn) [ACARBOSE], for which the pIC50 in assay [2] was 3.74. Besides, the inhibition in the assay with Saccharomyces cerevisiae [1] was 51.8%.
With `CC1(C)C[C@@H](O)C[C@@]2(C)OC(=O)C=C12`, the inhibition in the assay on Saccharomyces cerevisiae [1] stood at 6.4%.
For the compound `COc1cc(-c2cc(=O)c3c(O)cc(O)cc3o2)cc(OC)c1O` [TRICIN], the negative-log IC50 (pIC50) in assay [2] was 3.79. The inhibition in the assay with Saccharomyces cerevisiae [1] was found to be 59.1%.
In turn, `O=c1ccc2cc(O[C@@H]3O[C@H](CO)[C@@H](O)[C@H](O)[C@H]3O)c(O)cc2o1` had an inhibition in the assay on Saccharomyces cerevisiae [1] of 1.8%.
As for `COc1cc(-c2oc3cc(O)cc(O)c3c(=O)c2O)cc(O)c1OC`, in assay [2], the pIC50 is 3.81. Further, the inhibition with Saccharomyces cerevisiae [1] was found to be 57.4%.
`COc1cc([C@H](OC)[C@@H](CO)Oc2c(OC)cc(-c3cc(=O)c4c(O)cc(O)cc4o3)cc2OC)ccc1O` yielded an inhibition in the assay on Saccharomyces cerevisiae [1] of 13.2%.
In the assay on Saccharomyces cerevisiae [1], `COc1cc(-c2cc(=O)c3c(O)cc(O)cc3o2)ccc1O` showed an inhibition of 56.9%.
The same measure, in the same setting: in the case of `O=C(CO)c1c[nH]c2ccccc12` it was 1.6%.
In turn, `COC(=O)C[C@@H](CO)O[C@@H]1O[C@H](CO)[C@@H](O)[C@H](OC(=O)Cc2ccccc2)[C@H]1OC(=O)C(=O)c1ccc(O)cc1` showed a pIC50 in assay [2] of 3.78. In the assay on Saccharomyces cerevisiae [1], the inhibition was 56.6%.
As for `CC(=O)/C=C/C1=C(C)[C@@H](O)[C@@H](O[C@@H]2O[C@H](CO)[C@@H](O)[C@H](O)[C@H]2O)CC1(C)C`, the inhibition with Saccharomyces cerevisiae [1] stood at 0%.
Regarding `COC(=O)C[C@@H](CO)O[C@@H]1O[C@H](CO)[C@@H](O)[C@H](O)[C@H]1OC(=O)C(=O)c1ccc(O)cc1`, in assay [2], the pIC50 was 3.78. This compound also came in with an inhibition in the assay with Saccharomyces cerevisiae [1] of 56.6%.
Turning to `C=C1C(=O)O[C@@H]2/C=C(\C)CC/C=C(\C(=O)O[C@@H]3O[C@H](CO)[C@@H](O)[C@H](O)[C@H]3O)CC[C@@H]12`, the inhibition with Saccharomyces cerevisiae [1] was 13.1%.
Same read-out and setting: in the case of `COc1cc([C@H](OC)[C@H](CO)Oc2c(OC)cc(-c3cc(=O)c4c(O)cc(O)cc4o3)cc2OC)ccc1O` it was 9.1%.
As for `CC(=O)/C=C/C1=C(C)[C@@H](O)[C@@H](O)CC1(C)C`, the inhibition in the assay with Saccharomyces cerevisiae [1] stood at 11.5%.
Regarding `O=c1cc(-c2ccc(O)c(O)c2)oc2cc(O)cc(O)c12` [LUTEOLIN], the pIC50 in assay [2] is 4.40. This compound also displayed an inhibition in the assay with Saccharomyces cerevisiae [1] of 99.6%. The inhibition result in the assay on Saccharomyces cerevisiae [3] is “Active”.
For the compound `COC(=O)C[C@@H](CO)O[C@@H]1O[C@H](CO)[C@@H](O)[C@H](OC(=O)Cc2ccccc2)[C@H]1OC(=O)Cc1ccc(O)cc1`, the pIC50 in assay [2] is 3.82. Also, in the assay with Saccharomyces cerevisiae [1], the inhibition came to 59.7%.
On to `CC(=O)/C=C/[C@]12O[C@@]1(C)C[C@@H](O)CC2(C)C`, for which, in the assay with Saccharomyces cerevisiae [1], the inhibition is 17.6%.
For the compound `O=C1C[C@@H](O[C@@H]2O[C@H](CO)[C@@H](O)[C@H](OC(=O)Cc3ccc(O)cc3)[C@H]2OC(=O)Cc2ccc(O)cc2)CO1`, the pIC50 in assay [2] is 3.82. Also, the inhibition in the assay on Saccharomyces cerevisiae [1] worked out at 58.3%.
In turn, `Nc1ncnc2c1ncn2[C@@H]1O[C@H](CO)[C@@H](O)[C@H]1O` yielded an inhibition in the assay with Saccharomyces cerevisiae [1] of 10.3%.
Consider `CC1=CC(=O)CC(C)(C)[C@@]1(O)/C=C/[C@@H](C)O[C@@H]1O[C@H](CO)[C@@H](O)[C@H](O)[C@H]1O`, for which the inhibition with Saccharomyces cerevisiae [1] worked out at 13.7%.
In assay [2], `O=C1C[C@@H](O[C@@H]2O[C@H](CO)[C@@H](O)[C@H](OC(=O)Cc3ccccc3)[C@H]2OC(=O)Cc2ccc(O)cc2)CO1` showed a pIC50 of 3.84. Further, the inhibition in the assay with Saccharomyces cerevisiae [1] was 58.9%. Moreover, in the assay with Saccharomyces cerevisiae [3], the inhibition entry was “Active”.
In the assay on Saccharomyces cerevisiae [1], `COc1cc(-c2cc(=O)c3c(O)cc(O)cc3o2)cc(OC)c1O[C@H](CO)[C@@H](O)c1ccc(O)cc1` gave an inhibition of 8.7%.
Consider `O=C1C[C@@H](O[C@@H]2O[C@H](CO)[C@@H](O)[C@H](O)[C@H]2OC(=O)Cc2ccc(O)cc2)CO1`, for which the pIC50 in assay [2] is 3.74. The inhibition in the assay on Saccharomyces cerevisiae [1] was 57.6%.
In turn, `COc1cc(/C=C/CO)cc(OC)c1O[C@@H]1O[C@H](CO)[C@@H](O)[C@H](O)[C@H]1O` came in with an inhibition with Saccharomyces cerevisiae [1] of 1.8%.
`CC1(C)C[C@H](O)C[C@@]2(C)OC(=O)C=C12` showed an inhibition in the assay on Saccharomyces cerevisiae [1] of 8.8%.
`O=C(Cc1ccc(O)cc1)O[C@H]1[C@@H](O)[C@H](OC(=O)Cc2ccc(O)cc2)[C@H](OC(=O)Cc2ccc(O)cc2)[C@@H](O)[C@@H]1O` gave a pIC50 in assay [2] of 4.21. The inhibition in the assay with Saccharomyces cerevisiae [1] turned out to be 77.6%. Also, in the assay on Saccharomyces cerevisiae [4], the inhibition result was “Active”.
For the compound `COC(=O)/C=C/c1ccc(O)c(O)c1`, the inhibition with Saccharomyces cerevisiae [1] turned out to be 1.6%.
The same measure, in the same setting: in the case of `COc1cc(-c2cc(=O)c3c(O)cc(O)cc3o2)cc(OC)c1O[C@@H](CO)[C@@H](O)c1ccc(O)cc1` it was 8.3%.
